Source: ChEMBL document CHEMBL2010803, “Novel NSAID 1-acyl-4-cycloalkyl/arylsemicarbazides and 1-acyl-5-benzyloxy/hydroxy carbamoylcarbazides as potential anticancer agents and antioxidants” (Eur J Med Chem, 2012)
Activity calls are given as the source filed them. No cut-off for these calls is given here.

Legend:
[1] = system: Vaccinia virus; assay: Antiviral activity against Vaccinia virus infected in human lung fibroblast assessed as inhibition of virus-induced cytopathic effect at 0.32 to 100 uM; format: functional, organism-based; details: Orthopoxvirus vaccinia
[2] = Antioxidant activity assessed as inhibition of AAPH-induced linoleic acid lipid peroxidation by measuring conjugated diene hydroperoxide level; format: functional; set-up: concentration or dose not given beside the values; details: dose or concentration not given here
Summary of the method: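 Linoleic acid sodium salt (10 μL of 16 mM) in 0.05 M phosphate buffer pH 7.4 at 37 °C. Oxidation started under air with 50 μL of 40 mM AAPH. Conjugated diene hydroperoxide formation followed as absorbance rise at 234 nm; control contains the same DMSO level. At least triplicate.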

[3] = system: Human respirovirus 3; assay: Antiviral activity against Parainfluenza virus 3 infected in african green monkey Vero cells assessed as inhibition of virus-induced cytopathic effect at 0.32 to 100 uM; format: functional, organism-based
Summary of the method: (§1)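 Confluent cell cultures were infected with 100 CCID50 of virus in the presence of test compound at 100, 40, 8, 1.6 and 0.32 μM. Cytopathic effect was scored once it was complete in untreated infected controls.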

[4] = system: Coxsackievirus B4; assay: Antiviral activity against Coxsackievirus B4 infected in african green monkey Vero cells assessed as inhibition of virus-induced cytopathic effect at 0.32 to 100 uM; format: functional, organism-based; summary of the method: as §1
[5] = system: Influenza A virus; assay: Antiviral activity against Influenza A virus H1N1 infected in MDCK cells assessed as inhibition of virus-induced cytopathic effect at 0.32 to 100 uM; format: functional, organism-based
Summary of the method: (§2)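 Confluent MDCK monolayers were infected in the presence of the compound at 100, 40, 8, 1.6 and 0.32 μM. Viral cytopathicity was scored once it was complete in untreated infected control cultures.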

[6] = system: Sindbis virus; assay: Antiviral activity against Sindbis virus infected in african green monkey Vero cells assessed as inhibition of virus-induced cytopathic effect at 0.32 to 100 uM; format: functional, organism-based; summary of the method: as §1
[7] = system: Vesicular stomatitis virus; assay: Antiviral activity against VSV infected in human lung fibroblast assessed as inhibition of virus-induced cytopathic effect at 0.32 to 100 uM; format: functional, organism-based
[8] = system: Respiratory syncytial virus; assay: Antiviral activity against RSV infected in human cervix carcinoma cells assessed as inhibition of virus-induced cytopathic effect at 0.32 to 100 uM; format: functional, organism-based; summary of the method: as §1
[9] = system: Feline coronavirus; assay: Antiviral activity against Feline coronavirus infected in feline CRFK cells assessed as inhibition of virus-induced cytopathic effect at 0.32 to 100 uM; format: functional, organism-based; summary of the method: as §1
[10] = system: Human alphaherpesvirus 2; assay: Antiviral activity against HSV2 G infected in human lung fibroblast assessed as inhibition of virus-induced cytopathic effect at 0.32 to 100 uM; format: functional, organism-based; details: strain G; summary of the method: as §1
[11] = system: L1210; assay: Cytostatic activity against mouse L1210 cells after 2 days by coulter counter analysis; format: functional, cell-based; details: L1210, 48 h
Summary of the method: (§3)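 300,000–500,000 cells/ml mixed 1:1 with compound dilutions and incubated at 37 °C for 2 days (L1210) or 3 days (CEM, HeLa). Cell number counted with a Coulter counter; HeLa trypsinized before counting.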

[12] = system: Felid alphaherpesvirus 1; assay: Antiviral activity against Feline herpesvirus infected in feline CRFK cells assessed as inhibition of virus-induced cytopathic effect at 0.32 to 100 uM; format: functional, organism-based; summary of the method: as §1
[13] = system: Radical scavenging activity; assay: Antioxidant activity assessed as DPPH free radical scavenging activity at 100 uM after 60 mins by spectrophotometric analysis; format: functional
Summary of the method: (§4)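 0.05 mM DPPH in absolute ethanol mixed with an equal volume of compound in DMSO (final 100 μM). Shaken and left 20 or 60 min, then absorbance read at 517 nm and percent activity calculated. Three replicates, averaged.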

[14] = system: Glycine max; assay: Inhibition of soybean LOX assessed as conversion of sodium linoleate to 13- hydroperoxylinoleic acid at 100 uM
[15] = system: Mammalian orthoreovirus 1; assay: Antiviral activity against Reovirus-1 infected in african green monkey Vero cells assessed as inhibition of virus-induced cytopathic effect at 0.32 to 100 uM; format: functional, organism-based; summary of the method: as §1
[16] = system: Vesicular stomatitis virus; assay: Antiviral activity against Vesicular stomatitis virus infected in human cervix carcinoma cells assessed as inhibition of virus-induced cytopathic effect at 0.32 to 100 uM; format: functional, organism-based
Summary of the method: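 Confluent human cervix carcinoma (HeLa) cultures received 100 CCID50 of VSV together with the compound at 100, 40, 8, 1.6 or 0.32 μM. Cytopathicity was read at the point of full CPE in infected, untreated control wells.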

[17] = system: Influenza A virus; assay: Antiviral activity against Influenza A virus H3N2 infected in MDCK cells assessed as inhibition of virus-induced cytopathic effect at 0.32 to 100 uM; format: functional, organism-based; summary of the method: as §2
[18] = system: NCI-H460; assay: Cytostatic activity against human NCI-H460 cells after 72 hrs by MTT assay; format: functional, cell-based; details: NCI-H460, 72 h
Summary of the method: (§5)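 Monolayers in DMEM with 10% FBS, 2 mM L-glutamine and penicillin/streptomycin, 37 °C, 5% CO2. Seeded at 1–3 × 10^4 cells/ml, then compound added in tenfold dilutions (10⁻⁸–10⁻⁴ M) for 72 h. MTT read at 570 nm; percent growth taken against time-zero and untreated controls. IC50 by linear regression; quadruplicate, at least two experiments.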

[19] = system: Radical scavenging activity; assay: Antioxidant activity assessed as DPPH free radical scavenging activity at 100 uM after 20 mins by spectrophotometric analysis; format: functional; summary of the method: as §4
[20] = system: HeLa; assay: Cytostatic activity against human HeLa cells after 3 days by coulter counter analysis; format: functional, cell-based; details: 72 h; summary of the method: as §3
[21] = system: Punta Toro virus; assay: Antiviral activity against Punta Toro virus infected in african green monkey Vero cells assessed as inhibition of virus-induced cytopathic effect at 0.32 to 100 uM; format: functional, organism-based; summary of the method: as §1
[22] = system: Coxsackievirus B4; assay: Antiviral activity against Coxsackievirus B4 infected in human cervix carcinoma cells assessed as inhibition of virus-induced cytopathic effect at 0.32 to 100 uM; format: functional, organism-based; summary of the method: as §1
[23] = system: HCT-116; assay: Cytostatic activity against human HCT116 cells after 72 hrs by MTT assay; format: functional, cell-based; details: HCT-116, 72 h; summary of the method: as §5
[24] = system: MCF7; assay: Cytostatic activity against human MCF7 cells after 72 hrs by MTT assay; format: functional, cell-based; details: MCF7, 72 h; summary of the method: as §5
[25] = system: Human immunodeficiency virus 1; assay: Antiviral activity against HIV1 3B infected in human CEM cells assessed as inhibition of virus-induced CEM giant cell formation at 0.32 to 100 uM after 4 days; format: functional, organism-based; details: CCRF-CEM
Summary of the method: (§6)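 CEM cells (~3 × 10^5 cells/cm³) exposed to 100 CCID50/ml of virus and seeded into wells holding compound dilutions. Incubated 4 days at 37 °C, then giant cell formation examined microscopically.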

[26] = system: Human immunodeficiency virus 2; assay: Antiviral activity against HIV2 ROD infected in human CEM cells assessed as inhibition of virus-induced CEM giant cell formation at 0.32 to 100 uM after 4 days; format: functional, organism-based; details: ISOLATE ROD, CCRF-CEM; summary of the method: as §6
[27] = system: Human alphaherpesvirus 1; assay: Antiviral activity against HSV1 KOS infected in human lung fibroblast assessed as inhibition of virus-induced cytopathic effect at 0.32 to 100 uM; format: functional, organism-based; summary of the method: as §1
[28] = system: Influenza B virus; assay: Antiviral activity against Influenza B virus infected in MDCK cells assessed as inhibition of virus-induced cytopathic effect at 0.32 to 100 uM; format: functional, organism-based; summary of the method: as §2
[29] = system: CCRF-CEM; assay: Cytostatic activity against human CEM cells after 3 days by coulter counter analysis; format: functional, cell-based; details: 72 h; summary of the method: as §3

Row | SMILES | inhibition [1] | inhibition [2] [%] | inhibition [3] | inhibition [4] | inhibition [5] | inhibition [6] | inhibition [7] | inhibition [8] | inhibition [9] | inhibition [10] | IC50 [11] [µM] | inhibition [12] | Activity [13] | inhibition [14] | inhibition [15] | inhibition [16] | inhibition [17] | IC50 [18] [µM] | Activity [19] | IC50 [20] [µM] | further results
1 | CC(C(=O)NNC(=O)NO)c1cccc(Oc2ccccc2)c1 (stereo unspecified) | inactive | 22 | inactive | inactive | inactive | inactive | inactive | inactive | inactive | inactive | 125 | inactive | 66% | 3% | inactive | inactive | inactive | > 100 | 39% | ≥ 250 | inhibition [21]: inactive; inhibition [22]: inactive; IC50 [23]: > 100 µM; IC50 [24]: > 100 µM; inhibition [25]: inactive; inhibition [26]: inactive; inhibition [27]: inactive; inhibition [28]: inactive; IC50 [29]: 183 µM
2 | CC(C(=O)NN)c1cccc(Cc2ccccc2)c1 (stereo unspecified) | inactive | 6 | inactive | inactive | inactive | inactive | inactive | inactive | inactive | inactive | 212 | inactive | inactive | 10% | inactive | inactive | inactive | > 100 | inactive | 142 | inhibition [21]: inactive; inhibition [22]: inactive; IC50 [23]: > 100 µM; IC50 [24]: > 100 µM; inhibition [25]: inactive; inhibition [26]: inactive; inhibition [27]: inactive; inhibition [28]: inactive; IC50 [29]: 150 µM
3 | CC(C)Cc1ccc(C(C)C(=O)NNC(=O)NCC2CCCCC2)cc1 (stereo unspecified) | inactive | 16 | inactive | inactive | inactive | inactive | inactive | inactive | inactive | inactive | 44 | inactive | 6% | 25% | inactive | inactive | inactive | 29 | 3% | 142 | inhibition [21]: inactive; inhibition [22]: inactive; IC50 [23]: 21 µM; IC50 [24]: 13 µM; inhibition [25]: inactive; inhibition [26]: inactive; inhibition [27]: inactive; inhibition [28]: inactive; IC50 [29]: 26 µM
4 | NNC(=O)NOCc1ccccc1 | inactive | 36 | inactive | inactive | inactive | inactive | inactive | inactive | inactive | inactive | > 250 | inactive | 14% | inactive | inactive | inactive | inactive | > 100 | 6% | > 250 | inhibition [21]: inactive; inhibition [22]: inactive; IC50 [23]: > 100 µM; IC50 [24]: > 100 µM; inhibition [25]: inactive; inhibition [26]: inactive; inhibition [27]: inactive; inhibition [28]: inactive; IC50 [29]: > 250 µM
